Test results as given in paper PMC7501955 (Drug Design, Development and Therapy, 2020).

Tested on: duck HBV (DHBV)
Assay: Antiviral efficacy in a duck HBV model, serum DHBV DNA by quantitative PCR
Format: in vivo, Pekin ducklings
Conditions: DHBV-infected ducks, 50 mg/kg 3TC; for Serum DHBV DNA: P<0.001
Method in brief: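 Pekin ducklings were infected with DHBV-positive duck serum and assayed for DNA load 7 days later (T0). Groups of five received test compound at 25, 50 or 100 mg/kg by oral gavage for 14 days. Controls were saline (negative) and 3TC 50 mg/kg once daily (positive). Serum DHBV DNA was measured by qPCR on treatment days 0, 7, 14 and 3 days after stopping; mean ± SD.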

Nc1ccn([C@@H]2CS[C@H](CO)O2)c(=O)n1 [3TC, lamivudine]
Reduction of serum DHBV DNA compared to vehicle controls (T7): up to 2 log10 | Serum DHBV DNA (T7 (day 7 of treatment)): significantly inhibited | Serum DHBV DNA (T14 (day 14 of treatment)): significantly inhibited
